Here are results for seven molecules from ChEMBL document CHEMBL4840330, “Secoiridoids from Dogwood (Cornus officinalis) Potentiate Progesterone Signaling” (J Nat Prod, 2021).

The source made the active and inactive calls.

Assay [1] has as its target T1, Progesterone receptor (Homo sapiens) (UniProt P06401).
T1 sequence (whole entry): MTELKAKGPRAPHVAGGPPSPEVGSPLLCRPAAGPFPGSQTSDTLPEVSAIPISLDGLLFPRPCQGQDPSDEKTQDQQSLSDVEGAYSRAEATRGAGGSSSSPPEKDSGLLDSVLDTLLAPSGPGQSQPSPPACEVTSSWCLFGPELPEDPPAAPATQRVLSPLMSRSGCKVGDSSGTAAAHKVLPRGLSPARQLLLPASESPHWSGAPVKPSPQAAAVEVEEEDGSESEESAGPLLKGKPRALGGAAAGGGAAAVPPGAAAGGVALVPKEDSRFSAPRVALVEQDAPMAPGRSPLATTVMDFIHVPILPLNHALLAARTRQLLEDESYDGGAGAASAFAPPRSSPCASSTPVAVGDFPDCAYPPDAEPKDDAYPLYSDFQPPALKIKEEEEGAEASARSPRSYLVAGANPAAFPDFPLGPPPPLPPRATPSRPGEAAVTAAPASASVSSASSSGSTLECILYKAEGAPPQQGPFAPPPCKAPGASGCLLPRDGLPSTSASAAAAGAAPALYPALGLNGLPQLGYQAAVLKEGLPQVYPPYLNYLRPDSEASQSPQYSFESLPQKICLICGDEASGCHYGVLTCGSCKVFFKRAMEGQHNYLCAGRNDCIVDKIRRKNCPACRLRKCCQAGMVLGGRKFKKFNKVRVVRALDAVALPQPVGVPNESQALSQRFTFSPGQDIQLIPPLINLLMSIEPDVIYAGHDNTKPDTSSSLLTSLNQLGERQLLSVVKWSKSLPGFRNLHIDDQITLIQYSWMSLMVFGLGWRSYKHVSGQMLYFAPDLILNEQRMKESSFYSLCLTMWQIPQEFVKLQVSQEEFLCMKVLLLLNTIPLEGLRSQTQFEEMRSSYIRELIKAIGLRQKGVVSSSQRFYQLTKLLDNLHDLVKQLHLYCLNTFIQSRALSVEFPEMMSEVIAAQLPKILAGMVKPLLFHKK
The assay can be described thus: Induction of progesterone receptor B in human Ishikawa cells assessed as induction of PRE/Luc transcriptional activity at 10 uM measured after 24 hrs by luciferase reporter gene assay. It is filed as cell-based. The method, boiled down:
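Ishikawa cells stably expressing PR-B; test agent alone at 10 μM; PRE-driven luciferase reporter read-out; n≥3; mean ± SEM.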
On the technique in general: A reporter such as luciferase makes a cellular process visible.

In assay [2] the target is T1, Progesterone receptor (Homo sapiens). As to the kind of experiment: Potentiation of progesterone receptor B in progesterone-stimulated human Ishikawa cells assessed as induction of PRE/Luc transcriptional activity at 10 uM measured after 24 hrs by luciferase reporter gene assay relative to control. The gist of the method: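 Ishikawa cells stably expressing PR-B co-treated with 1 nM progesterone plus test agent at 10 μM; PRE-luciferase reporter activity compared with 1 nM progesterone alone; n≥3; mean ± SEM, significance by p-value thresholds.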

Turning to `C=C[C@H]1[C@H](O[C@@H]2O[C@H](CO)[C@@H](O)[C@H](O)[C@H]2O)OC=C2C(=O)OCC[C@H]21`, the result in assay [1] was inactive.

Consider `C=C[C@H]1C(O[C@@H]2O[C@H](CO)[C@@H](O)[C@H](O)[C@H]2O)OC=C(C(=O)OC)[C@H]1CC(=O)O` (stereo partly specified), for which the outcome in assay [1] was inactive.

Turning to `COC(=O)C1=CO[C@@H](O[C@@H]2O[C@H](CO)[C@@H](O)[C@H](O)[C@H]2O)[C@@H]2[C@H](C)O[C@@H](OC)C[C@H]12`, the Activity in assay [2] was 18%. Besides, the outcome in assay [1] was inactive.

As for `COC(=O)C1=CO[C@@H](O[C@@H]2O[C@H](CO)[C@@H](O)[C@H](O)[C@H]2O)[C@@H]2[C@H](C)O[C@H](OC)C[C@H]12`, the Activity in assay [2] stood at 29%. Besides, in assay [1], the outcome was inactive.

`C=C[C@H]1[C@H](O[C@@H]2O[C@H](CO)[C@@H](O)[C@H](O)[C@H]2O)OC=C(C(=O)OC)[C@H]1CCOC(=O)c1cc(O)c(O)c(O)c1`: the Activity in assay [2] (filed as activator) is 43%. Besides, in assay [1], the outcome was inactive.

Turning to `C=C[C@H]1[C@H](O[C@@H]2O[C@H](CO)[C@@H](O)[C@H](O)[C@H]2O)OC=C(C(=O)O)[C@H]1CCOC(=O)c1cc(O)c(O)c(O)c1`, the Activity in assay [2] (filed as activator) was 42%. For the same molecule, in assay [1], the outcome was inactive.

In the case of `C=C[C@H]1C(O[C@@H]2O[C@H](CO)[C@@H](O)[C@H](O)[C@H]2O)OC=C(C(=O)O)[C@H]1CC(=O)O` (stereo partly specified), the result in assay [1] was inactive.
